These results are taken from ChEMBL document CHEMBL3994599, “Pallidopenillines: Polyketides from the Alga-Derived Fungus Penicillium thomii Maire KMM 4675” (J Nat Prod, 2016).

Each structure is given as a SMILES string. Calls of active or inactive are those of the source. No cut-off for these calls is given here.

One experiment has as its system MEL28. Kind of experiment: Cytotoxicity against human MEL28 cells assessed as reduction in cell viability up to 100 uM after 24 to 72 hrs by MTT assay. It counts as functional, cell-based. (In general: Formazan colour is commonly taken as a measure of viable cells.)
The test system of the next experiment is HCT-116. Kind of experiment: Cytotoxicity against human HCT116 cells assessed as reduction in cell viability up to 100 uM after 24 to 72 hrs by MTT assay. It counts as functional, cell-based.
In the next experiment the test system is RAW264.7. Kind of experiment: Inhibition of ROS generation in mouse RAW264.7 cells at 10 uM after 24 hrs by H2DCF-DA staining based fluorescence assay relative to control. It counts as functional. The following applies: RAW264.7, 24 h. The essentials: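 RAW 264.7 murine macrophages were stimulated with lipopolysaccharide (LPS), and compounds were tested at 10 μM. ROS levels were expressed as percent change relative to control cells treated with LPS alone. Significance was reported as p values.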

Experiment [1] concerns CWR22R. The experiment in a line: Cytotoxicity against human 22Rv1 cells assessed as reduction in cell viability up to 72 hrs by MTT assay. The following applies: 22Rv1, 72 h. It counts as functional, cell-based.
The subject of experiment [2] is CWR22R. Kind of experiment: Cytotoxicity against human 22Rv1 cells assessed as inhibition of colony formation at 1 uM relative to control. It counts as functional. A digest of the protocol: (§1)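 Soft agar method: 22Rv1 human prostate cancer cells were grown in soft agar with compound. Colony formation and growth were compared with untreated control.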
Experiment [3] concerns CWR22R. Kind of experiment: Cytotoxicity against human 22Rv1 cells assessed as inhibition of colony formation at 2 uM relative to control. It is filed as functional. A digest of the protocol: as §1

Consider `CC(=O)OC[C@H]1CC[C@@H]2[C@@H](C(=O)CCO)[C@](C)(O)C=C[C@H]2C1`, for which the outcome in the experiment on MEL28 and in the experiment on HCT-116 was inactive.
Turning to `CC(=O)OCCC(=O)[C@@H]1[C@H]2CC[C@H](CO)C[C@@H]2C=C[C@@]1(C)O`, the outcome with MEL28 and with HCT-116 was inactive. The inhibition (commonly the drop in the measured response relative to a control, in per cent) at 10 µM in the experiment on RAW264.7 is 27%.
On to `CC(=O)OCCC(=O)[C@H]1C(C)=C[C@@H](O)[C@H]2[C@H](O)[C@@H](C)CC[C@H]12`, for which the concentration for half-maximal inhibition (IC50) (commonly the concentration that gives 50% inhibition) with CWR22R [1] was determined as 9.8 µM. Besides, the inhibition at 1 µM in the experiment on CWR22R [2] is 40%. For the same compound, in the experiment with RAW264.7, testing at 10 µM gave an inhibition of 36%.
`C[C@H]1CC[C@H]2[C@@H](C=C[C@@](C)(O)[C@@H]2C(=O)CCO)[C@@H]1O`: the outcome in the experiment with MEL28 and in the experiment on HCT-116 was inactive.
As for `CC(=O)OCCC(=O)[C@@H]1[C@H]2CC[C@H](C)[C@@H](O)[C@@H]2C=C[C@@]1(C)O`, the inhibition at 2 µM with CWR22R [3] was found to be 40%. In addition, the result with MEL28 and in the experiment on HCT-116 was inactive.
As to `CC(=O)OCCC(=O)[C@@H]1[C@H]2CC[C@H](C)[C@@H](O)[C@@H]2[C@H](Cl)[C@@H](O)[C@@]1(C)O`, in the experiment on RAW264.7, the inhibition at 10 µM was 37%.
`CC(=O)OCCC(=O)[C@@H]1[C@H]2CC[C@H](COC(C)=O)C[C@@H]2C=C[C@@]1(C)O`: the result in the experiment on MEL28 and with HCT-116 was inactive.
